ChEMBL document CHEMBL4270671, “Pathway-Based Drug Repositioning for Cancers: Computational Prediction and Experimental Validation” (J Med Chem, 2018)
Active and inactive are the calls of the source. No cut-off for these calls is given here.

What was measured:
Caco-2 [1] = assay: Reduction in viability of human Caco2 cells after 6 hrs by fluorescence assay; assay type: functional, cell-based
In short: (§1)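 A single multiplexed triplex kit read cell viability, cytotoxicity and apoptosis, with caspase-3/7 activity as the apoptosis marker. Compounds were tested over a range of concentrations on cancer lines and normal epithelial Het-1A cells, with DMSO as the vehicle control. Read-outs were compared against the DMSO wells.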

PC-3 [2] = assay: Reduction in viability of human PC3 cells after 6 hrs by fluorescence assay; assay type: functional, cell-based; in short: as §1
A549 [3] = assay: Induction of apoptosis in human A549 cells assessed as increase in caspase 3/7 activity after 6 hrs by caspase glo 3/7 assay; assay type: functional, cell-based; in short: as §1
ASPC1 [4] = assay: Reduction in viability of human AsPC1 cells after 6 hrs by fluorescence assay; assay type: functional, cell-based; in short: as §1
ASPC1 [5] = assay: Induction of apoptosis in human AsPC1 cells assessed as increase in caspase 3/7 activity after 6 hrs by caspase glo 3/7 assay; assay type: functional, cell-based; in short: as §1
PC-3 [6] = assay: Induction of apoptosis in human PC3 cells assessed as increase in caspase 3/7 activity after 6 hrs by caspase glo 3/7 assay; assay type: functional, cell-based; in short: as §1
Caco-2 [7] = assay: Induction of apoptosis in human Caco2 cells assessed as increase in caspase 3/7 activity after 6 hrs by caspase glo 3/7 assay; assay type: functional, cell-based; in short: as §1
HET-1A [8] = assay: Reduction in viability of human HET-1A cells after 6 hrs by fluorescence assay; assay type: cell-based; in short: as §1
A549 [9] = assay: Reduction in viability of human A549 cells after 6 hrs by fluorescence assay; assay type: functional, cell-based; in short: as §1
HET-1A [10] = assay: Induction of apoptosis in human HET-1A cells assessed as increase in caspase 3/7 activity after 6 hrs by caspase glo 3/7 assay; assay type: cell-based; in short: as §1
PC-3 [11] = assay: Cytotoxicity against human PC3 cells after 6 hrs by fluorescence assay; assay type: functional, cell-based; in short: as §1
ASPC1 [12] = assay: Cytotoxicity against human AsPC1 cells after 6 hrs by fluorescence assay; assay type: functional, cell-based; in short: as §1
A549 [13] = assay: Cytotoxicity against human A549 cells after 6 hrs by fluorescence assay; assay type: functional, cell-based; in short: as §1
HET-1A [14] = assay: Cytotoxicity against human HET-1A cells after 6 hrs by fluorescence assay; assay type: cell-based; in short: as §1
Caco-2 [15] = assay: Cytotoxicity against human Caco2 cells after 6 hrs by fluorescence assay; assay type: functional, cell-based; in short: as §1

Row | Structure (SMILES) | Activity (Caco-2 [1]) | Activity (PC-3 [2]) | Activity (A549 [3]) | Activity (ASPC1 [4]) | Activity (ASPC1 [5]) | Activity (PC-3 [6]) | Activity (Caco-2 [7]) | Activity (HET-1A [8]) | Activity (A549 [9]) | Activity (HET-1A [10]) | Activity (PC-3 [11]) | Activity (ASPC1 [12]) | Activity (A549 [13]) | Activity (HET-1A [14]) | Activity (Caco-2 [15])
1 | O=C(Nc1ccc([N+](=O)[O-])cc1Cl)c1cc(Cl)ccc1O [NICLOSAMIDE] | Dose-dependent effect | Dose-dependent effect | Active | Dose-dependent effect | Active | Dose-dependent effect | Active | Dose-dependent effect | Dose-dependent effect | – | – | – | – | – | –
2 | CN(C)CCCN1c2ccccc2Sc2ccccc21 [PROMAZINE] | Dose-dependent effect | Dose-dependent effect | Dose-dependent effect | Dose-dependent effect | Active | Dose-dependent effect | Dose-dependent effect | Dose-dependent effect | Dose-dependent effect | Dose-dependent effect | Dose-dependent effect | Dose-dependent effect | Dose-dependent effect | Dose-dependent effect | Dose-dependent effect
3 | CC[C@H]1OC(=O)[C@H](C)[C@@H](O[C@H]2C[C@@](C)(OC)[C@@H](O)[C@H](C)O2)[C@H](C)[C@@H](O[C@@H]2O[C@H](C)C[C@H](N(C)C)[C@H]2O)[C@](C)(O)C[C@@H](C)[C@@H]2N[C@@H](COCCOC)O[C@H]([C@H]2C)[C@]1(C)O [DIRITHROMYCIN] | inactive | inactive | – | inactive | – | – | – | Toxic | inactive | – | – | – | – | – | –
4 | CN1[C@@H]2CCC[C@H]1CC(NC(=O)c1nn(C)c3ccccc13)C2 (stereo partly specified) | inactive | inactive | – | inactive | – | – | – | Toxic | inactive | – | – | – | – | – | –
5 | COC(=O)C1=C(C)NC(C)=C(C(=O)OCCN(C)Cc2ccccc2)C1c1cccc([N+](=O)[O-])c1 (stereo unspecified) [NICARDIPINE] | Dose-dependent effect | Dose-dependent effect | – | Dose-dependent effect | – | Dose-dependent effect | Dose-dependent effect | Dose-dependent effect | Dose-dependent effect | Dose-dependent effect | Dose-dependent effect | Dose-dependent effect | Dose-dependent effect | Dose-dependent effect | Dose-dependent effect
6 | CC(=O)Oc1ccccc1C(=O)Nc1ncc([N+](=O)[O-])s1 | – | – | inactive | – | inactive | inactive | inactive | – | – | – | – | – | – | – | –
7 | OC1(c2ccc(Cl)c(C(F)(F)F)c2)CCN(CCCC(c2ccc(F)cc2)c2ccc(F)cc2)CC1 [PENFLURIDOL] | Dose-dependent effect | Dose-dependent effect | Dose-dependent effect | Dose-dependent effect | Active | Dose-dependent effect | Dose-dependent effect | Dose-dependent effect | Dose-dependent effect | Dose-dependent effect | Dose-dependent effect | Dose-dependent effect | Dose-dependent effect | Dose-dependent effect | Dose-dependent effect
